Source: PubChem BioAssay (The Scripps Research Institute Molecular Screening Center)
A selection: hits, their analogues and other compounds. The true share with any hit is near 1.8%.
M4 antag = human M4 muscarinic receptor antagonists, primary screen, CHO cells, Fluo-8 calcium fluorescence; AID 624125, 2012; Muscarinic acetylcholine receptor M4 (Homo sapiens), P08173; CHO-hM4 cells, ACh EC80; 360,000 compounds, 0.73% hits; inhibition, % at 3 µM;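 active means inhibition above its plate's cutoff, the mean inhibition of sample wells plus 3 SD, cut at about 27% in these data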
Target sequence (P08173 whole entry, looked up): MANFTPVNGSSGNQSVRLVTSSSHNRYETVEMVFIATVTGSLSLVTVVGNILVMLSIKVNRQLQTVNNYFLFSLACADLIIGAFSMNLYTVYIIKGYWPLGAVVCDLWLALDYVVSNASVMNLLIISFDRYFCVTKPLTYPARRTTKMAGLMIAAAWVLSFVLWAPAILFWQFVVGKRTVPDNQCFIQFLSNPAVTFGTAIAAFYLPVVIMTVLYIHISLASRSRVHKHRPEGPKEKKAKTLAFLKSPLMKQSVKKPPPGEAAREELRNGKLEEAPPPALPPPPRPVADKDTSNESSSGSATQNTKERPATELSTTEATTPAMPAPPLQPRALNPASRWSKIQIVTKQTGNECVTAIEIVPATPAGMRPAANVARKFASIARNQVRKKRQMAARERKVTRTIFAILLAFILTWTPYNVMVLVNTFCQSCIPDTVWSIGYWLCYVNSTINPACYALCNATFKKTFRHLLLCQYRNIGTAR
CHRM5 agonist = human M5 muscarinic receptor agonists, primary screen, CHO-K1 cells, Fluo-8 calcium fluorescence; CHO-K1 hM5 cells; 0% DMSO wells, 100% maximal acetylcholine response; activation, % at 3 µM; 360,000 compounds, 0.19% hits; Muscarinic acetylcholine receptor M5 (Homo sapiens), P08912;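 active means activation above the run's mean over test compounds plus 3 SD, cut at about 23% in these data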;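 further: signal is peak over basal fluorescence ratio across the kinetic read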
M4 PAM = human M4 muscarinic receptor positive allosteric modulators, primary screen, CHO-K1 cells, Fluo-8 calcium fluorescence; Muscarinic acetylcholine receptor M4 (Homo sapiens), P08173; CHO-K1 hM4/Gqi5, ACh EC20; 0% = ACh EC20, 100% = maximal ACh; activation, % at 3 µM; 360,000 compounds, 0.4% hits;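 active means activation above its plate's cutoff, the mean activation of sample wells plus 3 SD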
M4 ag = human M4 muscarinic receptor agonists, primary screen, CHO-K1 cells, Fluo-8 calcium fluorescence; Muscarinic acetylcholine receptor M4 (Homo sapiens), P08173; CHO-K1 hM4/Gqi5; vehicle 0%, full acetylcholine response 100%; activation, % at 3 µM; 360,000 compounds, 0.14% hits; AID 624127, 2012;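 active means activation above the run mean over all test wells plus 3 SD, cut at about 32% in these data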;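 further: peak over basal fluorescence ratio per well then scaled between controls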
CHRM5 antagonist = human M5 muscarinic receptor antagonists, primary screen, CHO cells, Fluo-8 calcium fluorescence. Muscarinic acetylcholine receptor M5 (Homo sapiens), P08912. CHO-hM5 cells, ACh EC80. 360,000 compounds, 0.59% hits. inhibition, % at 3 µM;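 active means inhibition above a per-plate cutoff, the mean of that plate's test compounds plus 3 SD, cut at about 27% in these data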
CHRM5 PAM = human M5 muscarinic receptor positive allosteric modulators, primary screen, CHO-K1 cells, Fluo-8 calcium fluorescence; Muscarinic acetylcholine receptor M5 (Homo sapiens), P08912; 360,000 compounds, 0.3% hits; CHO-K1 hM5, ACh EC20 PAM; 0% = ACh EC20, 100% = ACh EC100; activation, % at 3 µM;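 active means activation above the run cutoff, the mean activation of all test compounds plus 3 SD, cut at about 18% in these data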
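Assay system – human M5 receptor in CHO-K1 cells · Read-out – % activation, ACh-normalized · Technique – Fluo-8 calcium fluorescence · Dosing – single-point, 3 µM nominal · Incubation – Fluo-8 loading 80 min at 37 °C plus 30 min room temperature · Repeats – singlicate, one well per test compound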
Hits are given with their value; . = inactive.

SMILES	M4 antag	CHRM5 agonist	M4 PAM	M4 ag	CHRM5 antagonist	CHRM5 PAM
Cc1ccccc1NS(=O)(=O)c1ccc2c(c1)NC(=O)CO2	.	.	.	.	.	.
O=C(O)C1C2CC(C(Br)C2Br)C1C(=O)O (stereo unspecified)	.	.	.	.	.	.
COC(=O)[C@H]1C[C@H]2[C@@H]3CC[C@H]4C[C@@H](OC)CC[C@]4(C)[C@H]3CC[C@]2(C)[C@@]2(CCCO2)O1	.	.	.	.	.	.
COc1cc(/C=C2/SC(=Nc3ccc(O)cc3)NC2=O)cc(OC)c1O	.	.	.	.	.	.
COc1ccccc1N(C)S(=O)(=O)c1ccc(C(=O)NCc2ccc3c(c2)OCO3)cc1	.	.	.	.	.	.
Cc1cc(=O)[nH]c(SCC(=O)/C=C2\N(C)c3ccccc3C2(C)C)n1	33	.	.	.	31	.
O=C(CNC(=O)c1ccccc1Cl)NCC(c1cccs1)N1CCOCC1 (stereo unspecified)	.	.	.	.	.	.
O=C(Nc1ccccc1)N(c1ccccc1)C1C=CS(=O)(=O)C1 (stereo unspecified)	45	.	.	.	.	.
CN(C)S(=O)(=O)N1CCN(c2ccc([N+](=O)[O-])c(N3CCCCC3)c2)CC1	.	.	.	.	.	.
COc1cc2oc(=O)ccc2cc1-c1c(OC)ccc2ccc(=O)oc12	.	.	.	.	.	.
Cc1ccc(N2C(=O)N(CC(=O)Nc3ccc(C)cc3Cl)C(=O)C2C)cc1 (stereo unspecified)	.	.	.	.	.	.
CCOC(=O)N1CCC(NC2CCCCCCC2)CC1	47	.	.	.	.	.
Cc1nc(-c2cccc(NC(=O)C3CCCCC3)c2)cs1	.	.	.	.	.	26
COC(=O)[C@H](Cc1ccccc1)NC(=O)NCCc1ccc(F)cc1	.	.	.	.	30	.
C#CCNC(=O)C1=C[C@H](C)C[C@H](OCc2ccc(CO)cc2)O1	.	.	.	.	.	.
COc1ccc(N2CC(C(=O)Nc3c4c(nn3-c3ccc(OC)cc3)CS(=O)(=O)C4)CC2=O)cc1 (stereo unspecified)	.	.	20	.	.	.
Cc1cc(C)nc(/N=C(\N)Nc2ccc(OCc3ccccc3)cc2)n1	98	63	.	111	96	.
C[N+]1(CCC(=O)c2ccccc2)CCCCC1	.	.	.	.	.	.
O=C(NCCc1ccc(F)cc1)C1CCCO1 (stereo unspecified)	.	.	.	.	.	.
Cc1onc(-c2c(F)cccc2Cl)c1C(=O)Nc1ccc(S(=O)(=O)N2CCOCC2)cc1	.	.	.	.	.	.
O=[N+]([O-])c1cccc(S(=O)(=O)/N=C(/Nc2ccccc2)c2ccccc2)c1	.	.	.	.	.	.
COC(=O)c1ccc(NC(=O)Nc2ccc([N+](=O)[O-])cc2)cc1	.	.	.	.	35	.
CCN(CC)CCNC(=O)c1ccc(NC(=O)c2ccccc2-c2ccc(C(F)(F)F)cc2)cc1	70.8	.	.	.	80.8	.
COc1cccc(CN2CCNC(=O)C2CC(=O)N(C)C2CCOCC2)c1OC (stereo unspecified)	.	.	.	.	28.0	.
O=C(Nc1ccccc1C(=O)N/N=C/c1ccco1)c1ccc(F)cc1	.	.	36.0	.	.	.
SMILES	M4 antag	CHRM5 agonist	M4 PAM	M4 ag	CHRM5 antagonist	CHRM5 PAM
COC(=O)c1cc(C)ccc1/C=C1/Cc2c(C)cc(C)cc2C1=O	.	.	.	.	.	.
CN1CC(=O)N(CC(=O)Nc2ccc(F)cc2)c2ccccc2C1=O	.	.	.	.	.	40.2
Cc1cc(N2CCCC2)c(F)cc1/C=C\[N+](=O)[O-]	.	25.3	.	.	64.3	.
COCCNc1nc(NCc2cccc(OC)c2OC)c2sccc2n1	.	.	.	.	.	.
COCCNC(=O)C1(C)CCCN(C(=O)c2ccc(OC)c(OC)c2)C1 (stereo unspecified)	.	.	.	.	.	.
O=C(c1ccc(Cl)cc1)C1CCCN(Cc2ccc(Oc3ncccn3)cc2)C1 (stereo unspecified)	44	.	.	.	.	.
CS(=O)(=O)c1ccc2nc(NC(=O)c3ccc(Cn4cc(Br)cn4)o3)sc2c1	.	.	.	.	27.7	.
CCCOC1CCCN(C(=O)c2ccc(OC3CCN(Cc4ccccn4)CC3)cc2)C1 (stereo unspecified)	.	.	.	.	.	.
CCOC(=O)c1ccc(NC(=S)NCCc2ccccc2)cc1	.	.	.	.	.	.
COc1ccc(-c2nn(Cc3ccccc3)cc2C(=O)N2CCN(c3ncccn3)CC2)cc1OC	.	.	.	.	.	.
CC1CCCCN1C(C(=O)O)c1ccccc1 (stereo unspecified)	.	.	.	.	.	.
CCN(CC)CCn1c(=S)[nH]c2cc3c(cc2c1=O)OCO3	.	.	.	.	.	.
Cc1cccc(NC(=O)COC(=O)CN2C(=O)C3CCCCC3C2=O)c1C (stereo unspecified)	.	.	.	.	.	.
O=C(CN1CCCCCC1)Nc1ccc(Cl)cn1	.	.	.	.	.	.
Cc1ccccc1N1Cc2ccccc2C1=O	.	.	.	.	.	.
O=C(CNS(=O)(=O)c1cccs1)NCCc1ccc(Cl)cc1	.	.	.	.	.	.
O=C1C=CC(=Nc2cccc3c2C(=O)c2ccccc2-3)O1	.	45	.	67	.	.
CCC(c1ccccc1)c1noc(CCN(CC)CC)n1 (stereo unspecified)	59	.	.	.	59	.
O=S(=O)(Nc1cccnc1)c1ccc(Cl)cc1	.	.	20	.	.	.
CCN(CC)c1ccc(/C=C(\C#N)C(=O)c2ccc(Br)cc2)cc1	51	108	.	58	70	.
CSCCC(C(=O)Nc1c(C)cccc1C)N1CCC(Cc2ccccc2)CC1 (stereo unspecified)	.	.	.	.	.	.
